High-throughput results (PubChem BioAssay)
FXIIa inh: blocks human coagulation factor XIIa protease activity | P00748 | purified FXIIa, Boc-QGR-AMC fluorogenic substrate, 2 h | inhibition, % at 5 µM | 0.3% of 220,000 active | AID 800; in the data active = inhibition above about 40%;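 also: 0% = enzyme with no compound and 100% = blank without enzyme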
hK5 inh: kallikrein 5 (human) inhibition; recombinant hK5, fluorogenic AMC substrate cleavage; inhibition, % at 5 µM; 0.59% of 210,000 active;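 active = inhibition of 40% or more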;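 also: 0% = enzyme controls without compound and 100% = no-enzyme blanks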
Thrombin inh: thrombin (human) inhibition | P00734 | alpha-thrombin, Boc-VPR-AMC fluorogenic substrate cleavage | inhibition, % at 5 µM | 0.26% of 220,000 active | AID 1046;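 active = inhibition at or above 40%; inactive = inhibition below 40%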;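 also: 0% = enzyme with no compound and 100% = wells without enzyme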
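Material: Human alpha-thrombin protein | Buffer or medium: pH 7.5 Tris-saline with Tween 20 | Reagent: Boc-VPR-AMC substrate, 15 µM final | Schedule: Reaction at ambient temperature | Detection: AMC fluorescence at 355 nm excitation and 460 nm emission | Evaluation: Percent inhibition scaled between no-compound controls and no-enzyme blanks | Controls: no-compound enzyme wells and no-enzyme blanks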
FXIa inh: factor XIa (human) inhibition. purified FXIa, Boc-Glu-Ala-Arg-AMC fluorogenic substrate. inhibition, % at 5 µM. 0.14% of 220,000 active. AID 798;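 active = inhibition of at least 40%; inactive = inhibition below 40%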;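 also: fluorescence of freed AMC excited at 355 nm; 0% = enzyme without compound and 100% = no enzyme blank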
Target sequence (P03951 19-387 limits assumed): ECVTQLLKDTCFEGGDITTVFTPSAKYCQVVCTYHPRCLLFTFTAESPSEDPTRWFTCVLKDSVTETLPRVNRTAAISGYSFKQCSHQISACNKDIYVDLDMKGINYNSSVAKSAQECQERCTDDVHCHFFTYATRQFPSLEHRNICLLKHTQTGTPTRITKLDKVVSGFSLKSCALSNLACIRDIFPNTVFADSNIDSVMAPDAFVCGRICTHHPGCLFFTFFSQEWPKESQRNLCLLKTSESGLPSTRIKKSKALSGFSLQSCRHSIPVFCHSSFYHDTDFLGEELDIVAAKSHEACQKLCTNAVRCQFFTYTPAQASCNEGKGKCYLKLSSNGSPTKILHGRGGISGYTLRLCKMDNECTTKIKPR
Target sequence (P03951 388-625 limits assumed): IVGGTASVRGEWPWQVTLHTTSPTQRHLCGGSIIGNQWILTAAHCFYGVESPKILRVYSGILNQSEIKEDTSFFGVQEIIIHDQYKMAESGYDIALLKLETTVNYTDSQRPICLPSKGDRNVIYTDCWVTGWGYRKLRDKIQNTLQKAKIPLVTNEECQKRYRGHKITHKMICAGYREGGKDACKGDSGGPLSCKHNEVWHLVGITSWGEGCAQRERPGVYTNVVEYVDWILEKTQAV
* marks the source's active call; other numbers are inactive results; / = not tested or not shown. Hits are enriched below; roughly 1% of the tested compounds scored in any of these assays.

SMILES	FXIIa inh	hK5 inh	Thrombin inh	FXIa inh
Cc1ccc(S(=O)(=O)CCC#N)cc1	0.9	-12.3	2.2	3.9
CCC(C)NCCOc1cc(C)cc(C)c1C (stereo not given)	/	31.2	56.1*	35.0
O=C(O)c1cc([N+](=O)[O-])ccc1NCc1ccccc1Cl	19.5	/	40.7*	17.3
Cc1[nH]c(=O)[nH]c(=O)c1/C=N/NC(=O)[C@@H](N)CC(C)C	45.1*	21.2	3.3	30.6
Cc1oc(C(C)(C)C)cc1C(=O)Nc1ccc2c(c1)OCCO2	3.0	40.1*	21.6	0.0
Cc1c(-c2cccs2)[n+](=O)c2c(n1[O-])CCC2	34.3	60.3*	40.1*	17.1
O=C(c1ccccc1)c1coc2ccc(O)c(CN3CCOCC3)c12	6.4	-26.3	-3.7	-13.5
COc1ccc(C)cc1NC(=O)C(Sc1nnc(Nc2cc(C)ccc2OC)s1)c1ccccc1 (stereo not given)	3.4	-8.3	-1.0	-6.5
CCOC(=O)C(CC)(CCC(=O)OC)c1csc(Nc2ccccc2O)n1 (stereo not given)	21.0	18.6	65.9*	21.3
COc1ccccc1C(=O)NNC(=O)c1ccc(Cl)cc1	4.8	-4.6	-9.1	-0.9
COC(=O)C1=C(C)NC2=C(C(=O)CCC2)C1c1cccs1 (stereo not given)	-4.5	-7.8	-1.1	4.7
Nc1nnc(SCC(=O)c2ccc3c(c2)NC(=O)CO3)s1	4.4	-2.6	-2.0	0.0
COC(C[C@H](O)C[C@@H](O)[C@@H](C)OCc1ccccc1)OC	2.5	-2.5	-2.4	-3.8
O=C1CC(Sc2ccc(Cl)cc2)C(=O)N1c1ccc2c(c1)OCCO2 (stereo not given)	16.9	53.1*	37.1	43.9*
COc1ccc(C(=O)NC(=S)Nc2cccc(Cl)c2N2CCOCC2)cc1[N+](=O)[O-]	15.0	42.4*	2.3	8.1
COc1ccc(OC)c(NC(=O)C2CCCN(S(=O)(=O)c3cccc4cccnc34)C2)c1 (stereo not given)	14.1	56.5*	22.8	14.8
C/C=C/C(=O)Nc1cccc(C2=NOC3(C2)C[C@@H](C(N)=O)N(C(=O)/C(C)=C/C)C3)c1 (stereo not given in full)	10.9	0.1	0.9	2.3
CC(NS(=O)(=O)c1ccc(OCC(=O)Nc2cccc([N+](=O)[O-])c2)cc1)c1ccccc1 (stereo not given)	1.1	-4.8	-6.3	-5.2
CCOc1ccc(-n2c(SCC(N)=O)nc3c([nH]c4ccccc43)c2=O)cc1	8.1	43.9*	16.1	4.4
COc1ccc(C2C(C#N)=C(N)N(c3cccnc3)C3=C2C(=O)CC(C)(C)C3)cc1OC (stereo not given)	18.7	-1.3	2.4	13.8
O=C(NC1CCCCC1)[C@H](CSCc1ccccc1)N1Cc2ccccc2C1=O	6.0	-5.8	-2.5	4.5
CC1=C(C(=O)OCC2CCCO2)C(c2ccc(C)o2)C2=C(CC(c3ccc(N(C)C)cc3)CC2=O)N1 (stereo not given)	10.9	-1.6	4.3	-0.6
CC1(C(=O)Oc2ccccc2)Cc2ccccc2C(=O)O1 (stereo not given)	5.5	-6.8	8.1	-1.9
CCOc1ccc(-c2nc(C#N)c(NCC(C)C)o2)cc1	-11.7	150.8*	-3.3	-8.6
COc1ccc(-c2csc(N3C(=O)C4C5c6ccccc6C(c6ccccc65)[C@@H]4C3=O)n2)cc1 (stereo not given in full)	7.6	-19.7	-2.7	0.2
SMILES	FXIIa inh	hK5 inh	Thrombin inh	FXIa inh
C/C(N)=C(/C#N)C(=O)CSc1nc2cc(Cl)ccc2s1	2.9	-23.0	41.2*	-11.5
O=C(NCc1ccccc1Cl)c1cccc(C(F)(F)F)c1	13.5	40.6*	39.9	-2.2
O=C(Oc1ccc2ccc(=O)oc2c1)c1cccs1	61.7*	-8.0	11.2	50.6*
COc1ccc(OC)c(Cc2nnc(CCC(=O)N3CCCCCC3)o2)c1	4.6	-2.6	10.2	-5.6
Cc1nn2c(NCCCN(C)C)c3c(nc2c1-c1ccccc1)CCC3	3.3	56.2*	67.6*	3.4
CC(=O)OCC(=O)Nc1cc(S(=O)(=O)N2CCCCCC2)ccc1Cl	5.0	-1.4	/	1.0
N/C(=N\OC(=O)c1cccc(Cn2cc(C(F)(F)F)ccc2=O)c1)c1ccccc1	14.8	1.1	0.6	4.3
Cc1cc(=O)n2[nH]cnc2n1	24.4	41.5*	9.3	18.1
CCC(=O)Oc1ccc2c(C)c(Cl)c(=O)oc2c1	31.9	17.1	47.0*	6.2
O=C(COC(=O)Cn1cnc2ccccc2c1=O)Nc1cc(Cl)ccc1[N+](=O)[O-]	10.1	-7.9	65.0*	8.9
Cc1noc(NS(=O)(=O)c2ccc(NC(=O)C(CC(C)C)N3C(=O)c4ccccc4C3=O)cc2)c1C (stereo not given)	3.8	-2.4	-10.3	-2.0
CCCCCC(=O)Nc1cccc(C2=NOC3(C2)C[C@@H](C(N)=O)N(C(=O)c2cc([N+](=O)[O-])cc([N+](=O)[O-])c2)C3)c1 (stereo not given in full)	6.5	0.4	-3.2	0.0
CN1CCN(CCNC(=O)c2cn(Cc3ccccc3F)nn2)CC1	60.1*	20.1	15.2	28.7
C=CCn1c(O)c(N=NC(=S)Nc2ccccc2F)c2ccccc21	11.5	-17.3	-8.1	3.0
CCC(=O)N1CCN(CCN=CC2=C(O)CC(C)(C)CC2=O)CC1	-9.3	40.5*	16.9	10.1
